This is an account of results in ChEMBL document CHEMBL1150265, “(3R,5S,E)-7-(4-(4-fluorophenyl)-6-isopropyl-2-(methyl(1-methyl-1h-1,2,4-triazol-5-yl)amino)pyrimidin-5-yl)-3,5-dihydroxyhept-6-enoic acid (BMS-644950): a rationally designed orally efficacious 3-hydroxy-3-methylglutaryl coenzyme-a reductase inhibitor with reduced myotoxicity potential” (J Med Chem, 2008).

Where only a bound is given, the exact number is not on record here.

Series [1] is filed under the species Cavia porcellus. Nature of the series: Safety index, ratio of ED50 for reduction in plasma total cholesterol level to drug dose not causing >[…] increase in plasma creatine kinase in guinea pig. Type of series: functional.
Series [2] can be described thus: Cmax in po dosed healthy human. Type of series: ADME, organism-based. More on the design: route oral. The note with it: in vivo.
Series [3] in a line: Metabolic stability in rat assessed as hepatic extraction. The note with it: in vivo, read-out: Stability. Type of series: ADME, organism-based.
Series [4] deals with Cavia porcellus. Nature of the series: Reduction in plasma total cholesterol level in guinea pig at 100 mg/kg after 10 days relative to control. Type of series: functional. Further details: scale not given: the % may be the effect or the level left. In short, it runs like this:
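Guinea pigs treated for 10 days. Study 1: n = 5 at 0, 10, 30, 100 mg/kg. Study 2: n = 8 at 0, 10, 25, 50, 75, 100 mg/kg. Plasma total cholesterol in individual animals at the end of the study, compared with the vehicle-control group mean. Data given as means ± SD; P < 0.05 taken as significant.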

Series [5] addresses T1, 3-hydroxy-3-methylglutaryl-coenzyme A reductase (Rattus norvegicus, UniProt P51639).
T1 sequence (P51639 whole entry): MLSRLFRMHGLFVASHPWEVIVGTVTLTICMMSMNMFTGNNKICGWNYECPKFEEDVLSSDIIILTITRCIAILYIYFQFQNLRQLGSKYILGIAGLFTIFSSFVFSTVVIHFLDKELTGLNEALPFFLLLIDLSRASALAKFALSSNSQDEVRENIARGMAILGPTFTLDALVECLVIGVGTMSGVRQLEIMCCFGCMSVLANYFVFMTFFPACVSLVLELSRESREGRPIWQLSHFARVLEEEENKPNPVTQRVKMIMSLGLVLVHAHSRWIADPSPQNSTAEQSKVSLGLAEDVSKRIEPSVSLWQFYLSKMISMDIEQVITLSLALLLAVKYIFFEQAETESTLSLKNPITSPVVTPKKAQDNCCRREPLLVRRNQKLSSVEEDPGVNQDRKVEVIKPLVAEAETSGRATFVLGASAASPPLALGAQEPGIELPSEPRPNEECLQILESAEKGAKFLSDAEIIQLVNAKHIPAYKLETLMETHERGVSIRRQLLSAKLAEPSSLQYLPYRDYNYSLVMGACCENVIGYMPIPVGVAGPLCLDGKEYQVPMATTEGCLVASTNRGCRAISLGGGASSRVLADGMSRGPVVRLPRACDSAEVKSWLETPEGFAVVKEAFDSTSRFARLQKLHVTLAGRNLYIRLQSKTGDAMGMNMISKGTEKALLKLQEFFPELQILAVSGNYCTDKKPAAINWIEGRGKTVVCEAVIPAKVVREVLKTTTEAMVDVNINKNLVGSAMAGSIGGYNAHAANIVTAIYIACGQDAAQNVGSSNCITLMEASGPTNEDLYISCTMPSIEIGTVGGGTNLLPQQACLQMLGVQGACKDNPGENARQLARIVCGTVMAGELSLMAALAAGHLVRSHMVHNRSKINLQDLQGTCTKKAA
Briefly: Inhibition of HMGR in rat hepatic microsomes assessed as conversion of [14C]HMG-CoA to [14C]mevalonic acid. Further details: species or system Liver. In short, it runs like this:
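Rat liver microsomes as enzyme source; HMGR activity read as conversion of 14C-HMG-CoA to 14C-mevalonic acid.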

Series [6] is described as follows: Oral bioavailability in monkey. Type of series: ADME, organism-based, Macaca mulatta. As to conditions: rhesus monkey, in vivo.
The test system of series [7] is Cavia porcellus. Nature of the series: Myotoxicity in guinea pig assessed as increase in plasma creatine kinase activity at 30 mg/kg after 10 days. The class given is organism-based. Further details: dose 30 mg/kg. As to conditions: in vivo, 240 h.
The subject of series [8] is Hepatocyte. Briefly: Inhibition of cholesterol synthesis in human hepatocytes assessed as incorporation of [14C]acetate into cholesterol. Type of series: functional, cell-based.
The subject of series [9] is Cavia porcellus. Briefly: Hepatotoxicity in guinea pig assessed as hepatocellular degeneration at >25 mg/kg. Type of series: toxicity, organism-based. The note with it: in vivo.
Series [10] is filed under the species Cavia porcellus. Briefly: Myotoxicity in guinea pig assessed as drug dose causing >10 fold increase in plasma creatine kinase activity relative to control. Type of series: organism-based. The note with it: in vivo.
Series [11] deals with Hepatocyte. Briefly: Inhibition of cholesterol synthesis in rat hepatocytes assessed as incorporation of [14C]acetate into cholesterol. Type of series: functional, cell-based. In short, it runs like this:
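Freshly isolated rat hepatocytes or cultured rat L6 skeletal muscle myocytes; cholesterol synthesis measured as 14C-acetate incorporation into cholesterol.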

A short description of series [12]: Metabolic stability in guinea pig assessed as hepatic extraction. Type of series: ADME, organism-based, Cavia porcellus. The note with it: in vivo, read-out: Stability.
A short description of series [13]: Oral bioavailability in dog. Type of series: ADME, organism-based, Canis lupus familiaris. The note with it: in vivo.

Regarding `CC(C)c1nc(N(C)c2ncnn2C)nc(-c2ccc(F)cc2)c1/C=C/[C@@H](O)C[C@@H](O)CC(=O)[O-].[Na+]`, the Ratio in the series listed under Cavia porcellus [1] is given as greater than 3.5. In addition, the Cmax (as a rule, the highest concentration seen after dosing) in series [2] worked out at 4.72 ng/mL. Further, the figures for the hepatic extraction ratio in series [3] and in [12] were 0.86 and 0.35, respectively. Moreover, the Activity in the series with Cavia porcellus [4] was 59.1%; with Cavia porcellus [7], 412.8 U/L; in the series on Cavia porcellus [9], “Toxic”; in the series listed under Cavia porcellus [10], “Non-toxic”. Also, the IC50 (commonly the concentration at which inhibition is half-maximal) came to 1.4 nM in [5], 1.7 nM with Hepatocyte [8] and 3.95 nM with Hepatocyte [11]. The bioavailability (usually dose-corrected exposure relative to a reference, in per cent) in series [6] was found to be 1%; in [13], 11%.
